Experimental data collected from several papers.
Lines come from different studies, so protocols differ.
Target: Casein kinase I isoform gamma-2 (CSNK1G2, Homo sapiens, UniProt P78368)

CC(C)(C)c1cc(C=C(C#N)C#N)cc(Br)c1O has a remaining activity of 100% (enzyme activity, inhibitor; 0.5 µM).
For Cn1cc(-c2cc(F)cc(N3CCn4c(cc5c4CCCC5)C3=O)c2CO)cc(Nc2ccc(N3CCN(C4COC4)CC3)cn2)c1=O, the inhibition was 7% (enzyme activity, inhibitor; 0.1 µM).
With COc1ncccc1-c1cnn2ccc(N3CCN(C(=O)OC(C)C)CC3)nc12 the remaining binding was 100% (binding, competition with immobilised ligand; 1 µM).
Cc1nn(C)cc1-c1nc2c(N3CCN(Cc4ccc(Cl)cc4)CC3)c(Cl)cnc2[nH]1 gave a remaining binding of 96% (binding, competition with immobilised ligand; 1 µM).
The inhibition of Cn1cc(-c2cccc(N3CCc4c(sc5c4CC(C)(C)C5)C3=O)c2CO)cc(Nc2ccncn2)c1=O is reported as 6% (enzyme activity, inhibitor; 1 µM).
For Nc1ncc(-c2nc(N3CCOCC3)nc(N3CCOCC3)n2)c(C(F)F)n1, the remaining binding was 85% (binding, competition with immobilised ligand; 10 µM).
Cn1cncc1[C@@](O)(COc1ccc(C#N)cc1-c1ccc(OC(F)(F)F)cc1)c1ccc(C#N)cc1 has a remaining binding of 64% (cell-free assay, competition with immobilised ligand; 1 µM).
For O=c1[nH]c2ccccc2n1C1CCN(Cc2ccc(-c3[nH]c4cc5ncnc5cc4nc3-c3ccccc3)cc2)CC1, the remaining signal was 101% (cell-free assay; 0.5 µM).
For COc1cc(Nc2ncc(F)c(Nc3ccc4c(n3)NC(=O)C(C)(C)O4)n2)cc(OC)c1OC, the inhibition was 0% (binding, competition with immobilised ligand; 10 µM).
